Assay results: ChEMBL document CHEMBL4028810, “Synthesis and biological evaluation of novel chalcone derivatives as a new class of microtubule destabilizing agents” (Eur J Med Chem, 2017)
Calls of active or inactive are those of the source. The calls are words filed in the database; no cut-off is given here.

Tests used:
NCI-H460 [1] = assay: Induction of apoptosis in human NCI-H460 cells assessed as late apoptotic cells at 5 uM after 24 hrs by Annexin V-FITC/propidium iodide staining based flow cytometric method (reference value: 0.839%); format: functional
NCI-H460 [2] = assay: Induction of apoptosis in human NCI-H460 cells assessed as late apoptotic cells at 10 uM after 24 hrs by Annexin V-FITC/propidium iodide staining based flow cytometric method (reference value: 0.839%); format: functional
NCI-H460 [3] = assay: Induction of apoptosis in human NCI-H460 cells after 24 hrs by Annexin V-FITC/propidium iodide staining based flow cytometric method; format: functional, cell-based
A549 = assay: Cytotoxicity against human A549 cells after 48 hrs by MTT assay; format: functional, cell-based; conditions: A549, 48 h
Method in brief: (§1)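 Log-phase cells were seeded at about 1 × 10⁵ cells/mL in 96-well plates and allowed to settle 12 h at 37 °C in 5% CO₂. Compounds were added at five concentrations for 48 h. Absorbance was read at dual wavelength 570/630 nm. Survival was expressed as a percentage of control, and IC50 was calculated by the Bliss method (n = 5). Each test was run in triplicate.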

NCI-H460 [4] = assay: Disruption of mitochondrial membrane potential in human NCI-H460 cells after 24 hrs by JC-1 staining based flow cytometric method; format: functional, cell-based
Method in brief: (§2)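 NCI-H460 cells were treated 24 h at 5 or 10 µM, with untreated cells as control. The medium was replaced, and the JC-1 probe was added 20 min later. Cells were then pelleted at 2000 rpm, washed twice in ice-cold PBS and analysed by flow cytometry with excitation at 488 nm and emission at 530 and 590 nm.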

NCI-H460 [5] = assay: Disruption of mitochondrial membrane potential in human NCI-H460 cells assessed as collapse of mitochondrial membrane potential at 5 uM after 24 hrs by JC-1 staining based flow cytometric method (reference value: 1.98%); format: functional; method in brief: as §2
NCI-H460 [6] = assay: Induction of apoptosis in human NCI-H460 cells assessed as live cells at 5 uM after 24 hrs by Annexin V-FITC/propidium iodide staining based flow cytometric method (reference value: 95.8%); format: functional
NCI-H460 [7] = assay: Cell cycle arrest in human NCI-H460 cells assessed as accumulation at S-phase at 5 uM after 48 hrs by propidium iodide staining based flow cytometric method (reference value: 21.79%); format: functional
[8] = Resistant factor, ratio of IC50 for human A549/TR cells to IC50 for human A549 cells; format: functional
Method in brief: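 The resistance index is IC50 on the paclitaxel-resistant line divided by IC50 on the parental sensitive line (A549 or HeLa). Both IC50 values come from the 48 h, five-concentration growth assay with 570/630 nm absorbance read-out and Bliss-method calculation.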

NCI-H460 [9] = assay: Induction of apoptosis in human NCI-H460 cells assessed as appearance of hyper-condensed nuclei after 24 hrs by Hoechst 33258 staining based fluorescence assay; format: functional, cell-based
Method in brief: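 NCI-H460 cells were treated 24 h at 5 or 10 µM, with untreated cells as control. Nuclei were stained with Hoechst 33258 and inspected by fluorescence for chromatin condensation.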

NCI-H460 [10] = assay: Induction of apoptosis in human NCI-H460 cells assessed as necrotic cells at 10 uM after 24 hrs by Annexin V-FITC/propidium iodide staining based flow cytometric method (reference value: 1.84%); format: functional
NCI-H460 [11] = assay: Cell cycle arrest in human NCI-H460 cells assessed as increase in accumulation at G2-phase after 48 hrs by propidium iodide staining based flow cytometric method; format: functional
Sus scrofa = organism: Sus scrofa; assay: Inhibition of porcine brain tubulin polymerization at 15 uM measured at 1 min interval for 40 mins by spectrophotometric method
Method in brief: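 Purified brain tubulin, final 3.0 mg/mL, was added to start the reaction in 80 mM PIPES pH 6.9, 2.0 mM MgCl₂, 0.5 mM EGTA, 1 mM GTP and 10.2% glycerol, with the other components prewarmed to 37 °C. Compounds were tested at 10 or 15 µM. Polymerization at 37 °C was followed as absorbance at 340 nm over 40 min.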

HeLa = assay: Cytotoxicity against human HeLa cells after 48 hrs by MTT assay; format: functional, cell-based; method in brief: as §1
NCI-H460 [12] = assay: Induction of apoptosis in human NCI-H460 cells assessed as upregulation of Bax expression after 48 hrs by Western blot method; format: functional, cell-based
Method in brief: (§3)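 NCI-H460 cells were treated 48 h at various concentrations. Cells were washed in ice-cold PBS and lysed on ice for 20 min, and lysates were spun at 20000 g and 4 °C for 5 min. Protein was quantified by BCA, and equal amounts were run on 12% SDS-PAGE and transferred to PVDF. Membranes were blocked in 5% milk/TBST, probed overnight at 4 °C with primary antibodies (β-actin as reference), then with peroxidase secondary for 2 h. Bands were detected by chemiluminescence.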

NCI-H460 [13] = assay: Induction of apoptosis in human NCI-H460 cells assessed as early apoptotic cells at 5 uM after 24 hrs by Annexin V-FITC/propidium iodide staining based flow cytometric method (reference value: 1.55%); format: functional
L02 = assay: Cytotoxicity against human HL7702 cells after 48 hrs by MTT assay; format: cell-based; conditions: L02, 48 h; method in brief: as §1
NCI-H460 [14] = assay: Induction of apoptosis in human NCI-H460 cells assessed as increase in cleaved caspase-3 expression at 5 to 10 uM after 48 hrs by Western blot method; format: functional, cell-based; method in brief: as §3
NCI-H460 [15] = assay: Induction of apoptosis in human NCI-H460 cells assessed as live cells at 10 uM after 24 hrs by Annexin V-FITC/propidium iodide staining based flow cytometric method (reference value: 95.8%); format: functional
NCI-H460 [16] = assay: Cell cycle arrest in human NCI-H460 cells assessed as accumulation at G1-phase at 10 uM after 48 hrs by propidium iodide staining based flow cytometric method (reference value: 75.84%); format: functional
NCI-H460 [17] = assay: Disruption of mitochondrial membrane potential in human NCI-H460 cells assessed as collapse of mitochondrial membrane potential at 10 uM after 24 hrs by JC-1 staining based flow cytometric method (reference value: 1.98%); format: functional; method in brief: as §2
SK-OV-3 = assay: Cytotoxicity against human SKOV3 cells after 48 hrs by MTT assay; format: functional, cell-based; conditions: SK-OV-3, 48 h; method in brief: as §1
NCI-H460 [18] = assay: Cell cycle arrest in human NCI-H460 cells assessed as accumulation at G1-phase at 5 uM after 48 hrs by propidium iodide staining based flow cytometric method (reference value: 75.84%); format: functional
NCI-H460 [19] = assay: Induction of apoptosis in human NCI-H460 cells assessed as increase in cleaved caspase-9 expression at 5 to 10 uM after 48 hrs by Western blot method; format: functional, cell-based; method in brief: as §3
NCI-H460 [20] = assay: Cell cycle arrest in human NCI-H460 cells assessed as accumulation at G2-phase at 10 uM after 48 hrs by propidium iodide staining based flow cytometric method (reference value: 2.37%); format: functional
T-24 = assay: Cytotoxicity against human T24 cells after 48 hrs by MTT assay; format: functional, cell-based; conditions: T-24, 48 h; method in brief: as §1
NCI-H460 [21] = assay: Cytotoxicity against human NCI-H460 cells after 48 hrs by MTT assay; format: functional, cell-based; conditions: NCI-H460, 48 h; method in brief: as §1
NCI-H460 [22] = assay: Induction of apoptosis in human NCI-H460 cells assessed as down regulation of Bcl2 expression after 48 hrs by Western blot method; format: functional, cell-based; method in brief: as §3
NCI-H460 [23] = assay: Induction of apoptosis in human NCI-H460 cells assessed as early apoptotic cells at 10 uM after 24 hrs by Annexin V-FITC/propidium iodide staining based flow cytometric method (reference value: 1.55%); format: functional

inhibition (Sus scrofa): Active
SMILES: COc1ccc(/C=C/C(=O)c2cc(OC)c(OC)c(OC)c2)cc1OCC(=O)Nc1ccccc1Cl
Activity (NCI-H460 [1]): 3.45%
Activity (NCI-H460 [2]): 42.7%
Activity (NCI-H460 [3]): Dose-dependent effect
IC50 (A549): 5.21 µM
Activity (NCI-H460 [4]): Dose-dependent effect
Activity (NCI-H460 [5]): 3.13%
Activity (NCI-H460 [6]): 83.6%
Activity (NCI-H460 [7]): 29%
Ratio IC50 [8]: 1.2
Activity (NCI-H460 [9]): Dose-dependent effect
Activity (NCI-H460 [10]): 10.9%
Activity (NCI-H460 [11]): Dose-dependent effect
IC50 (HeLa): 4.53 µM
Activity (NCI-H460 [12]): Dose-dependent effect
Activity (NCI-H460 [13]): 11.9%
IC50 (L02): > 50 µM
Activity (NCI-H460 [14]): Active
Activity (NCI-H460 [15]): 22.7%
Activity (NCI-H460 [16]): 1.95%
Activity (NCI-H460 [17]): 4.86%
IC50 (SK-OV-3): 6.28 µM
Activity (NCI-H460 [18]): 59.12%
Activity (NCI-H460 [19]): Active
Activity (NCI-H460 [20]): 72.4%
IC50 (T-24): 5.8 µM
IC50 (NCI-H460 [21]): 3.75 µM
Activity (NCI-H460 [22]): Dose-dependent effect
Activity (NCI-H460 [23]): 23.7%
